Compound activity from PubChem BioAssay.
S100A4 MyoIIA – inhibitors of human S100A4 binding to myosin IIA peptide; actives 0.14% (n = 360,000); AID 652163; S100A4/TAMRA-MyoIIA peptide fluorescence polarization; inhibition, % at 10.7 µM; P26447;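 active = mean inhibition of at least 70% across replicates, with every replicate also reaching that level; inconclusive = mean inhibition reaches 70% but some replicates fall short; inactive = mean inhibition below 70%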
Target sequence (P26447 whole entry, looked up): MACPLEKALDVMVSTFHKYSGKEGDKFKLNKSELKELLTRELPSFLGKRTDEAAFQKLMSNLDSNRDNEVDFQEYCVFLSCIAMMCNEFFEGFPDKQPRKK
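Test system: S100A4 monomer protein. Medium: HEPES buffer with Ca2+, pH 7.2. Reagent: fluorescent myosin IIA peptide, 5 nM. Compound dosing: single-point compound testing. Timing: 5 min between mix addition and reading. Benchmarks: DMSO neutral and TFP positive wells.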
CaV13 FRET inh – Primary screen for inhibitors of IQ motif and Ca2+-dependent inactivation inhibitor domain binding in CACNA1D, Förster resonance energy transfer in living cells, …; HEK cells, CFP/YFP FRET ICDI-IQ, plate reader, 10 min; percent FRET-ratio fall versus neutral wells; inhibition, % at 12.3 µM; actives 0.098% (n = 340,000); AID 743397;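 active = mean replicate inhibition of at least 30% and at least 1% of replicates passing that level; inconclusive = only one of the two criteria is met; inactive = neither criterion is met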;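 note: 0% = median of the neutral control wells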
SIRT5 inh – blocks human SIRT5 desuccinylation of peptide | actives 1.1% (n = 330,000) | Purified SirT5, succinyl-peptide AMC, trypsin-coupled fluorescence | Q9NXA8 | inhibition, % at 15 µM; in the data active = inhibition above about 15%; inconclusive = no clear call, values can overlap the other calls
Target sequence (Q9NXA8 whole entry, looked up): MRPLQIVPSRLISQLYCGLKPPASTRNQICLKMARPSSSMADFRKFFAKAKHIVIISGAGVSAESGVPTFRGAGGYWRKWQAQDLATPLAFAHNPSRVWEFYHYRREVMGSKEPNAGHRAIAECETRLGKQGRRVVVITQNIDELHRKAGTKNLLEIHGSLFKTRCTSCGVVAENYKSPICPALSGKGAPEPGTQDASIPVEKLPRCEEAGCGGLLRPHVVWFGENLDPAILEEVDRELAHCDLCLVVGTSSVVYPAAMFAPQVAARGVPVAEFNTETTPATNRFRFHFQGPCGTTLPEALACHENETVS
AF4-AF9 inh – blocks AF4 peptide binding to human AF9; inhibition, % at 10 µM; AlphaScreen, biotin-AF4 peptide binding to FLAG-AF9; AID 651704; actives 0.47% (n = 350,000); P42568;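 active = every replicate reaching a set inhibition limit, whatever the replicate mean, cut at about 25% in these data; inconclusive = mean inhibition reaches that limit but some replicates miss it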;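 note: 0% = plate neutral control median and 100% = total signal loss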
DENV2 CPE rescue – protects cells from dengue virus 2 cytopathic effect. actives 1.7% (n = 350,000). CPE inhibition, % at 9.99 µM. AID 651640. DENV2-infected cells, cytopathic effect rescue, plate reader; in the data active = CPE inhibition above about 20%, passing the limit was not always enough; inconclusive = no clear call, values can overlap the other calls; tested in BHK-21 cells;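 note: 0% = median of neutral control wells and 100% = median of positive control wells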
Numbers without * were called inactive; ? = inconclusive; · = no result given. A selection: hits, their analogues and other compounds. The true share with any hit is near 2.7%.

SMILES	S100A4 MyoIIA	CaV13 FRET inh	SIRT5 inh	AF4-AF9 inh	DENV2 CPE rescue
C[C@H](CO)N1C[C@H](C)[C@@H](CN(C)CC2CCCC2)Oc2cc(Br)ccc2S1(=O)=O	14	·	16*	0	15
COc1ccc(OC)c(C(=O)COC(=O)CNC(=O)c2ccccc2)c1	1	1	15*	-6	3
COc1cccc(S(=O)(=O)N[C@@H]2CC[C@H](CCn3cc(-c4ccc(F)cc4)nn3)O[C@@H]2CO)c1	2	·	-1	1	3
CC(=O)N(C)C[C@H]1Oc2ncc(C3=CCCC3)cc2C(=O)N([C@@H](C)CO)C[C@@H]1C	-11	·	-5	-5	0
CC1CN(Cc2nc3c(c(=O)n(C)c(=O)n3C)n2CCCO)CC(C)O1 (configuration not stated)	·	-3	·	·	·
C[C@H]1CN([C@@H](C)CO)C(=O)c2cc(NS(C)(=O)=O)ccc2O[C@@H]1CN(C)Cc1ccc(C(=O)O)cc1	18	·	4	-3	7
O=C(C[C@H]1CC[C@@H]2[C@H](COC[C@@H](O)CN2Cc2ccccc2F)O1)N[C@H]1CCN(Cc2ccccc2)C1	4	·	23*	0	3
C#CCOCCOCCOCCNc1nc(N2CCN(C(=O)[C@H](CCC(=O)O)n3cc([C@@H](N)[C@H](C)CC)nn3)CC2)nc(N2CCN(C(=O)[C@H](CCC(=O)O)n3cc([C@@H](N)CC(N)=O)nn3)CC2)n1	-9	-5	-2	-2	4
O=C(Nc1ccccc1)N1C[C@@H]2[C@H](c3ccccc31)[C@@H](CO)N2Cc1ccccc1	-4	·	1	2	45*
C[C@H]1CN([C@@H](C)CO)C(=O)c2cc(N(C)C)ccc2O[C@@H]1CN(C)S(=O)(=O)c1ccccc1	-1	·	8	-2	4
COc1cccc(CN(C)C(=O)c2ccc(S(=O)(=O)Nc3ccccc3F)cc2)c1OC	-4	-1	0	0	7
N#C[C@H]1[C@H](c2ccc(C#Cc3ccccc3F)cc2)[C@H](CO)N1C(=O)C1CC1	4	·	-2	-4	30*
C[C@H](CO)N1C[C@H](C)[C@H](CN(C)Cc2ccc(Cl)c(Cl)c2)Oc2ccc(N(C)C)cc2C1=O	3	·	0	32*	-2
COc1ccc(S(=O)(=O)N(C)C[C@@H]2Oc3c(NS(=O)(=O)c4cccs4)cccc3C(=O)N([C@@H](C)CO)C[C@@H]2C)cc1	-31	·	1	-15	0
Cn1c(NCCCO)nc2c1c(=O)n(Cc1ccccc1F)c(=O)n2C	1	-9	39*	·	·
N/C(=N\C(=S)Nc1ccccc1)c1ccccc1	0	-15	-14	43*	0
CN(C)CC/C=C1/c2ccccc2COc2ccc(CC(=O)O)cc21	166*	-5	-4	-1	-2
COc1cc(/C=C2\C(=N)N3N=C(S(C)(=O)=O)SC3=NC2=O)ccc1OC(=O)c1cccs1	-2	-6	4	4	2
CO[C@H]1CC[C@@H]2CCOc3c(C#N)cccc3C(=O)N(C)C[C@@H](c3ccccc3)CC(=O)N(C)C[C@H]1O2	4	·	2	0	4
C[C@@H]1CCCCO[C@@H](CN(C)Cc2ccccc2)[C@H](C)CN([C@@H](C)CO)C(=O)c2cc(NC(=O)CCC(F)(F)F)ccc2O1	-5	·	3	-5	-11
CCCC#Cc1ccc2c(c1)O[C@@H](CN(C)C(=O)NC(C)C)[C@H](C)CN([C@H](C)CO)S2(=O)=O	-10	·	·	2	-4
Cn1cc(Br)c(C(=O)Nc2c(F)c(F)c(F)c(F)c2F)n1	-29	-14	21*	-2	-3
C#CCOCCOCCOCCNc1nc(N2CCN(C(=O)[C@H](CCC(=O)O)n3cc(C(N)[C@H](C)CC)nn3)CC2)nc(N2CCN(C(=O)[C@H](CCC(=O)O)n3cc(C(N)[C@H](C)CC)nn3)CC2)n1 (some centres not stated)	-5	-7	-2	2	10
O=c1oc2cc(O)ccc2cc1S(=O)(=O)c1ccccc1	1	31*	-101	-4	-10
CC1=C(C(=O)N2CCN(c3cc(C)ccc3C)CC2)C2(CCCCC2)OC1=O	4	47*	·	-4	4
SMILES	S100A4 MyoIIA	CaV13 FRET inh	SIRT5 inh	AF4-AF9 inh	DENV2 CPE rescue
CNC(=O)C[C@H]1CC[C@H]2[C@@H](COC[C@@H](O)CN2S(=O)(=O)c2ccccc2Cl)O1	·	·	·	·	0
CCCC#Cc1cnc2c(c1)C(=O)N([C@@H](C)CO)C[C@H](C)[C@@H](CN(C)C(=O)CCN1CCCCC1)O2	-8	·	-2	0	?
CCCC#Cc1ccc2c(c1)O[C@@H](CN(C)C(=O)C1CCC1)[C@H](C)CN([C@@H](C)CO)S2(=O)=O	-11	·	-2	5	0
C/C=C/c1ccc([C@H]2[C@@H](CO)N(C(=O)NC(C)C)[C@@H]2CNC(C)=O)cc1	-1	·	-3	-2	19
O=C(NCCc1ccncc1)Nc1ccc(F)cc1	103*	-4	-4	-23	1
CC1CN(C2=CC(=O)CCC2)CC(C)O1 (configuration not stated)	1	-19	1	-2	21*
CC(C)NC(=O)N1[C@@H]2CN(C(=O)C3CC3)c3ccccc3[C@@H]2[C@@H]1CO	50	·	-3	5	15
O=C(C1CCC(CNc2c(N3CCCCC3)c(=O)c2=O)CC1)N1CCCCC1 (configuration not stated)	2	-5	·	-16	1
COc1ccc(CN(C)C[C@H]2OCCCC[C@@H](C)Oc3ccc(NC(=O)Nc4ccc(F)cc4)cc3C(=O)N([C@@H](C)CO)C[C@@H]2C)cc1	8	·	100*	22	9
C[C@H]1CN([C@@H](C)CO)C(=O)c2cc(-c3cccc(F)c3)cnc2O[C@H]1CN(C)C	-6	·	-1	-3	7
C[C@@H]1CCCCO[C@H](CN(C)C(=O)Nc2ccc(F)cc2)[C@@H](C)CN([C@H](C)CO)C(=O)c2cc(NC(=O)Nc3ccccc3)ccc2O1	4	·	-1	43*	-7
COC(=O)[C@]1(Cc2ccccc2)N[C@H](CN(C)C(=O)Nc2ccc(Cl)cc2)[C@@H]2C(=O)N(Cc3ccccc3)C(=O)[C@@H]21	-3	-3	3	1	22*
C[C@@H]1CN([C@H](C)CO)C(=O)c2cc(-c3ccccc3F)cnc2O[C@H]1CN(C)C(=O)C1CCOCC1	13	·	4	-3	0
C[C@@H]1CN([C@H](C)CO)S(=O)(=O)c2ccc(-c3cccc(F)c3)cc2O[C@H]1CN(C)C(=O)Nc1cc(F)ccc1F	-4	·	16*	2	-4
CN1c2ccc(C#Cc3cccc(F)c3)cc2[C@H]2[C@H](CCN2S(=O)(=O)c2ccccc2F)[C@@H]1CO	-5	·	3	0	-7
Cc1cc(NS(=O)(=O)c2ccc(NC(=O)c3cnc4scc(C)n4c3=O)cc2)nc(C)n1	-3	-3	1	8	-3
